Screens deposited in PubChem BioAssay by Sanford-Burnham Center for Chemical Genomics.
UPR XBP1 act: adaptive UPR (XBP1) activation; hit rate 0.33% among 330,000; activation, % at 20 µM; CHO-XBP1 luciferase reporter, IRE1-XBP1 UPR activation, luminescence; percent of tunicamycin response, DMSO as zero; AID 463104;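 active = versus positive control, 20 µM dose yields 30% or more activation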;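 also: 100% = tunicamycin at 10 µg/mL and 0% = DMSO only wells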
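assay system = CHO-XBP1 luciferase reporter cells | amount = 1000 cells/well | buffer or medium = F12 plus 10% FBS | compound dosing = single point, 20 µM final compound, 1% DMSO | incubation = 16-18 h cell attachment at 37 °C, then 6 h compound exposure | detection = Steady-Glo luminescence read | controls = tunicamycin 10 µg/mL and vehicle-only wells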
UPR CHOP act: apoptotic UPR (CHOP) activation | CHO-CHOP luciferase reporter, luminescence; percent of tunicamycin response over DMSO baseline | activation, % at 10 µM | hit rate 0.34% among 330,000 | AID 449763;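 active = at 10 µM dose, activation of 40% or more, normalized to positive control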;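 also: 100% = tunicamycin at 10 µg/mL and 0% = DMSO alone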
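assay system = CHO CHOP reporter cells | amount = 500 CHO-CHOP cells per well | buffer or medium = F12 with 10% FBS | incubation = 16-18 h cell attachment, then 6 h compound exposure, 37 °C | detection = luminescence read with Steady-Glo | read-out = percent activation relative to tunicamycin control | controls = tunicamycin high control, DMSO low control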
UBC13 inh: human UBC13 polyubiquitination inhibition | UBC13 polyubiquitin chain formation, TR-FRET | inhibition, % at 20 µM | hit rate 0.47% among 330,000 | AID 485273 | P61088; in the data active = inhibition above about 45%, passing the limit was not always enough
Apaf-1 inh: blocks human Apaf-1 apoptosome activity; O14727; reconstituted apoptosome caspase-3 activity, DEVD-Rh110 fluorescence; inhibition, % at 20 µM; hit rate 0.71% among 330,000; AID 489030; active = inhibition of at least 40% at 20 µM;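 also: plate controls were DMSO wells for no effect and DEVD-CHO caspase inhibitor wells for full effect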
Target sequence (O14727 whole entry, looked up): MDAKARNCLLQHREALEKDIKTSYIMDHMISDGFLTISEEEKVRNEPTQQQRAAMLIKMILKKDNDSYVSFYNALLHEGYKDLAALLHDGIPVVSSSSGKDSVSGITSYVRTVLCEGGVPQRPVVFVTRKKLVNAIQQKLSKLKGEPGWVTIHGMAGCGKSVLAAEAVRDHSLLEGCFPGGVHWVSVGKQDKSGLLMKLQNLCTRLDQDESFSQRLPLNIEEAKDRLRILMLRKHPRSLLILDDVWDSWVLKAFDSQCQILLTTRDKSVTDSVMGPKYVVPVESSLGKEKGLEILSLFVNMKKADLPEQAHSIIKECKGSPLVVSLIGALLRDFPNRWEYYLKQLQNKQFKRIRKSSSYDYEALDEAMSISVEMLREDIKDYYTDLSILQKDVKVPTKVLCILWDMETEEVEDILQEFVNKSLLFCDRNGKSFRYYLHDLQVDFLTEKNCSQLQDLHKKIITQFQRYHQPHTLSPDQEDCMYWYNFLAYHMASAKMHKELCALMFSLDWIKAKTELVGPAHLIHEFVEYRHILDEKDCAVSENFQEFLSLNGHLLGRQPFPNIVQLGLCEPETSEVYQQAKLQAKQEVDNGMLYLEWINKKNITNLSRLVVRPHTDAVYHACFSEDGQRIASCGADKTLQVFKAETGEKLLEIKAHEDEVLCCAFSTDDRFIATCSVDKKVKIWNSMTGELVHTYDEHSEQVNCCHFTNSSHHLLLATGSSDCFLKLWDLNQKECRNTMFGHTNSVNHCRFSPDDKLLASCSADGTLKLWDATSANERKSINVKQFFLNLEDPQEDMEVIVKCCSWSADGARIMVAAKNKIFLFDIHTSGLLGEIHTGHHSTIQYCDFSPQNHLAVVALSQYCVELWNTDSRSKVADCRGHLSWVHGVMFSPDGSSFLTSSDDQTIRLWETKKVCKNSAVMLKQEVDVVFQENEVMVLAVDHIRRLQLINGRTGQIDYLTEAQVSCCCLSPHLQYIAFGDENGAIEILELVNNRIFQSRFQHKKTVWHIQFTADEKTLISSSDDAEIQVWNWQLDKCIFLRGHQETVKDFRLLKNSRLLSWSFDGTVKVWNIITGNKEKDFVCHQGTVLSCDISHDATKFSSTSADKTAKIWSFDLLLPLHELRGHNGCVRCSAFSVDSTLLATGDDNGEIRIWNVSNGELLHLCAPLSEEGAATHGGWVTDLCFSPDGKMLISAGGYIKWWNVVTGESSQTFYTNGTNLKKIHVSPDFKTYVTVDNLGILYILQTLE
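System: reconstituted apoptosome with Apaf-1, cytochrome c, caspase-9, procaspase-3, dATP; Signal: Rh110 fluorescence intensity; Schedule: 30 min compound preincubation, 50 min activation, room temperature; Reagent: cytochrome c trigger plus (Z-DEVD)2-Rh110 caspase-3 substrate.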
Mdm2-MdmX inh: inhibitors of human Mdm2/MdmX interaction. SaOS-2 split-luciferase Mdm2/MdmX complementation, luminescence. inhibition, % at 8 µM. hit rate 3% among 330,000. AID 485346;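 active = inhibition of at least 50% at 8 µM in the primary screen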
Casp3 counter: caspase-3 inhibition (UBC13 counter-screen); hit rate 4% among 1,400; Recombinant caspase-3, Caspase-Glo 3/7 luminescence, 60 min; shares compounds with UBC13 inh; inhibition, % at 20 µM;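 active = mean inhibition across replicates above about 26%, limit read from the data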;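 also: plate controls were DMSO with caspase-3 for no effect and DMSO wells lacking enzyme for full effect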
UBC13 conf: human UBC13 polyubiquitin inhibition, confirmed. AID 488859. shares compounds with UBC13 inh. UBC13 polyubiquitination, TR-FRET, biochemical. hit rate 68% among 1,400. inhibition, % at 10 µM; in the data active = inhibition above about 45%
Active calls of the source: *; . = no result shown. Only some compounds are listed: those with a hit (about 4.1% of all), similar ones and a draw of the others.

SMILES	UPR XBP1 act	UPR CHOP act	UBC13 inh	Apaf-1 inh	Mdm2-MdmX inh	Casp3 counter	UBC13 conf
CN1CCN(CCCNC(=O)c2cn(C3CCCCC3)c(=O)c3c2c2ccccc2n3C)CC1	-3	-1	64*	-2	-20	-4	64*
CN(C)c1ccc(/C=C/c2c([N+](=O)[O-])c(=O)n(C)c(=O)n2C)cc1	-3	1	-72	-2	-11	.	.
NC(=S)N=Nc1c(O)n(Cc2ccc(F)cc2)c2ccccc12	8	-1	73*	5	30	-1	75*
O=C(NN1C(=O)/C(=C/C=C/c2ccco2)SC1=S)c1ccccc1O	0	2	45*	25	10	4	-6
C/C(=N\NC(=O)CSCc1ccc([N+](=O)[O-])cc1)c1ccccc1	1	-2	91*	5	10	3	109*
CCOc1cc(C2C(C#N)=C(N)Oc3n[nH]c(-c4ccccc4)c32)ccc1O (stereo unspecified)	2	0	83*	12	-1	3	100*
COc1ccc(COCC(O)CN2CCC(CN3C(=O)c4cccc5cccc(c45)C3=O)CC2)cc1OC (stereo unspecified)	-1	1	73*	2	15	-4	65*
CSCCC(NC(=O)c1ccccc1Cl)C(=O)NNC(=O)c1csc(N2CCOCC2)n1 (stereo unspecified)	0	-1	50*	0	25	-2	57*
C=CCS(=O)(=O)N1CCC(CCOc2ccccc2)(C(=O)OCC)CC1	-3	-1	-14	6	11	.	.
Nc1[nH]n2c(=O)cc(-c3ccccc3)nc2c1N=Nc1ccc(S(N)(=O)=O)cc1	-1	1	-190	20	19	.	.
Clc1ccccc1OCCCOc1cccc2cccnc12	-1	3	4	20	-54	.	.
O=C(CN1C(=O)NC2(CCCC2)C1=O)NCCC1=CCCCC1	1	0	97*	-11	-13	-1	6
COc1ccc(Cl)cc1-c1nc(-c2ccc(NC(=O)c3ccncc3)cc2)no1	0	-1	10	6	6	.	.
Cc1ccccc1CNC(=O)CCCC(=O)n1nc(C)c2ccccc21	-2	-3	46*	12	20	1	63*
CCOCCCN(C(=O)CCC(=O)Nc1cc(C)on1)C(C(=O)NC(C)(C)C)c1ccccc1Cl (stereo unspecified)	0	-1	-1	4	-11	.	.
O=C(CCN1C(=O)/C(=C/c2ccccc2Cl)SC1=S)NN1CCOCC1	-4	0	33	16	9	.	.
CS(=O)(=O)Nc1ccc(C(=O)NC2CCCC2)cc1	-1	2	5	-14	-11	.	.
O=c1c(Cl)c(NCCCO)cnn1-c1nc2ccccc2[nH]1	-4	17	91*	-20	18	93*	110*
CCOc1ccccc1N1CCN(Cc2cccc(OC)c2O)CC1	0	1	2	-6	0	.	.
Cn1c(=O)oc2cc(S(=O)(=O)N3CCCC(C(=O)Nc4ccccn4)C3)ccc21 (stereo unspecified)	-1	-2	3	8	18	.	.
CCOc1ccc(C(=O)N[C@H](C(=O)Nc2cccc(S(=O)(=O)N3CCOCC3)c2)C(C)C)cc1	17	1	2	12	19	.	.
COc1ccc(CC(=O)Nc2ccc(-c3noc(COc4ccccc4C)n3)cc2)cc1	-5	-3	-15	2	19	.	.
COc1cccc(-c2nc(CS(=O)(=O)CC(=O)NC3CC3)c(C)o2)c1	-3	2	-4	-7	-12	.	.
O=C(Cc1cccc(C(F)(F)F)c1)N1CCCC1	-1	-1	0	-2	9	.	.
CC(C)n1c(NCc2cc(Cl)ccc2O)nc2ccccc21	1	0	67*	15	20	0	54*
SMILES	UPR XBP1 act	UPR CHOP act	UBC13 inh	Apaf-1 inh	Mdm2-MdmX inh	Casp3 counter	UBC13 conf
Cc1ccc(C(=O)NNC(=O)c2nn(-c3ccc(F)cc3)ccc2=O)cc1	-2	-2	77*	-8	19	-6	96*
Cc1cc(C)c2[nH]c(O)c(N=NC(=S)NCC3CCCO3)c2c1 (stereo unspecified)	-1	1	91*	-12	37	-6	94*
CSc1ccccc1NC(=O)C(=O)c1c[nH]c2ccccc12	3	3	-1	3	-78	.	.
CCOc1ccc(N(C(=O)c2snc(C(N)=O)c2N)C(C(=O)NCC2CCCO2)c2ccc(C)o2)cc1 (stereo unspecified)	-5	3	74*	4	12	0	82*
COCCn1c(N)c(S(=O)(=O)c2cccs2)c2nc3ccccc3nc21	-3	1	14	5	31	.	.
O=C(NNC(=O)C1CCN(S(=O)(=O)c2ccc(Cl)cc2)CC1)c1ccc(S(=O)(=O)N2CCCCC2)cc1	0	-1	56*	6	-1	7	52*
Clc1ccc2c(c1)CNc1c(ncnc1N1CCOCC1)O2	5	-1	50*	-9	25	-2	41
Cc1ccc(S(=O)(=O)NNC(=O)C(=O)NNc2ccccn2)cc1	-1	0	69*	-6	3	-1	81*
